Reference: ChEMBL document CHEMBL3259544, “α-Ketoheterocycle inhibitors of fatty acid amide hydrolase: exploration of conformational constraints in the acyl side chain” (Bioorg Med Chem, 2014)
Values belong to the compound of their own block, whether it stands above or below them.

Legend:
[1] = target: T1, Fatty-acid amide hydrolase 1 (Rattus norvegicus, UniProt P97612); test: Inhibition of rat recombinant FAAH expressed in Escherichia coli using [14C]oleamide as substrate assessed as oleic acid formation by Dixon plot analysis
T1 sequence (P97612 whole entry): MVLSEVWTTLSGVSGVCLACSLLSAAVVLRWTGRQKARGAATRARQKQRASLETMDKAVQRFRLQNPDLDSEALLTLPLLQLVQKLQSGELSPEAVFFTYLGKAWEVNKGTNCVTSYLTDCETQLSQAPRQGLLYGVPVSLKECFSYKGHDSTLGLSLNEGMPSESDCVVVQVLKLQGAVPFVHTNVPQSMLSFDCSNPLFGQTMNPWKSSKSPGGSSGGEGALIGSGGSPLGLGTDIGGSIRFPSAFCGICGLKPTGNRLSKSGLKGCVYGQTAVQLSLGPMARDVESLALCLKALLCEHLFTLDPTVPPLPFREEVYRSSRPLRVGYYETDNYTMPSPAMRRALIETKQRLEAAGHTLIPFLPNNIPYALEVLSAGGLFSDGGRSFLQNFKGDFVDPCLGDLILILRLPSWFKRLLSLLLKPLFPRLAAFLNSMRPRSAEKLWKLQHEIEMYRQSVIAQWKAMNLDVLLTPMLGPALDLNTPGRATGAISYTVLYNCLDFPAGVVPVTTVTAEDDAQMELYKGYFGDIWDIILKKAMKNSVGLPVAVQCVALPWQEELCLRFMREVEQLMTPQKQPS

Monoglyceride lipase = target: T2, Monoglyceride lipase (Mus musculus, UniProt O35678); test: Inhibition of mouse brain MAGL incubated for 10 mins prior to rhodamine-tagged fluorophosphonate addition measured after 10 mins by SDS-PAGE
T2 sequence (O35678 whole entry): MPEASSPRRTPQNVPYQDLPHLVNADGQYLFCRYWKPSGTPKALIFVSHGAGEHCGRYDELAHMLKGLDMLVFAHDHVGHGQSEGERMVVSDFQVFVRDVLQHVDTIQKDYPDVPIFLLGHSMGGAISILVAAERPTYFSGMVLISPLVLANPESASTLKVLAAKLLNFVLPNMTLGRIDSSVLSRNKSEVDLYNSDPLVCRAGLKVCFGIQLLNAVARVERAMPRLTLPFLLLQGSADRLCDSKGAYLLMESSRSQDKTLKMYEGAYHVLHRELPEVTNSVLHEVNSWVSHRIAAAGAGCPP
Summary of the method: (§1)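 Mouse brain tissue was Dounce-homogenized in PBS pH 7.5, cleared at 1,400 g for 5 min, then split at 64,000 g for 45 min into soluble and membrane fractions. Proteome at 1 mg/mL in PBS was preincubated with inhibitor from DMSO stock for 10 min, then exposed to FP-rhodamine at 100 nM for 10 min at 25 °C. Gel bands were scanned and integrated relative to a DMSO control. IC50 came from dose-response curves, three trials per concentration.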

[2] = target: T3, Monoacylglycerol lipase ABHD6 (Mus musculus, UniProt Q8R2Y0); test: Inhibition of mouse brain ABHD6 incubated for 10 mins prior to rhodamine-tagged fluorophosphonate addition measured after 10 mins by SDS-PAGE; assay type: tissue-based; summary of the method: as §1
T3 sequence (Q8R2Y0 whole entry): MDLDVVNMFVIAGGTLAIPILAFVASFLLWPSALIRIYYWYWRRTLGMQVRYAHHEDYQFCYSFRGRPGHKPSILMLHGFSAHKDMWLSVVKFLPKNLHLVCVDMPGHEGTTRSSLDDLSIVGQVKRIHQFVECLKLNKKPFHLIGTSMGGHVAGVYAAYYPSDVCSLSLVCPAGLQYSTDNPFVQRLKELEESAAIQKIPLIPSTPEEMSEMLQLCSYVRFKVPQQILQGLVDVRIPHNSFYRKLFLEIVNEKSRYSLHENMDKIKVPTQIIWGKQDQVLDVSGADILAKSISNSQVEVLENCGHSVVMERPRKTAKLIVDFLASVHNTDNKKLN

[3] = target: T4, Fatty-acid amide hydrolase 1 (Mus musculus, UniProt O08914); test: Inhibition of mouse brain FAAH incubated for 10 mins prior to rhodamine-tagged fluorophosphonate addition measured after 10 mins by SDS-PAGE; summary of the method: as §1
T4 sequence (O08914 whole entry): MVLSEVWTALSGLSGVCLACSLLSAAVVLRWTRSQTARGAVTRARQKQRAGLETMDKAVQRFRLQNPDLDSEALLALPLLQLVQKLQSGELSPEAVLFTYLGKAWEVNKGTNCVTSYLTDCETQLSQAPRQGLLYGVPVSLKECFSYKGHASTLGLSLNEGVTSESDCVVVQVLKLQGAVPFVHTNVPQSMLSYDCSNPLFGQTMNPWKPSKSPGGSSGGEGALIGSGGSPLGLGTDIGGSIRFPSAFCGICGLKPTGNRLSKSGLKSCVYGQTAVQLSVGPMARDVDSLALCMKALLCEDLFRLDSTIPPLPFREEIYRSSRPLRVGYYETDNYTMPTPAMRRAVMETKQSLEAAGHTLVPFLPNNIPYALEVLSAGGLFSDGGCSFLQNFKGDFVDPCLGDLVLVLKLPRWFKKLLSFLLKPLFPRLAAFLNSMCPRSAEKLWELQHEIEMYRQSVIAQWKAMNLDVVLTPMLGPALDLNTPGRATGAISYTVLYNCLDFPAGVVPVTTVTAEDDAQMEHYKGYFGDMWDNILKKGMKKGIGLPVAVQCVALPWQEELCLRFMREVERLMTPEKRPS

[4] = target: T5, Neutral cholesterol ester hydrolase 1 (Mus musculus, UniProt Q8BLF1); test: Inhibition of mouse brain KIAA1363 incubated for 10 mins prior to rhodamine-tagged fluorophosphonate addition measured after 10 mins by SDS-PAGE; summary of the method: as §1
T5 sequence (Q8BLF1 whole entry): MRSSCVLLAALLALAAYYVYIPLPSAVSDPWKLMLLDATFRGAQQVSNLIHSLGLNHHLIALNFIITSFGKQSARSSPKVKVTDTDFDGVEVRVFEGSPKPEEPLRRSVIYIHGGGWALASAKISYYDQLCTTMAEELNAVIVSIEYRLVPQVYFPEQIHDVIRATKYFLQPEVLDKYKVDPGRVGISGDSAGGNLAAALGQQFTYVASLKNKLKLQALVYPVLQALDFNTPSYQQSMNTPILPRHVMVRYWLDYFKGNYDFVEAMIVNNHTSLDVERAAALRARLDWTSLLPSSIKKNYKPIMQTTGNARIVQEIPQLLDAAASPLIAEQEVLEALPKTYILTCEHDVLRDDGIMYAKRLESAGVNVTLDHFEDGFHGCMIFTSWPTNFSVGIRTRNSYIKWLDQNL

Mus musculus [5] = organism: Mus musculus; test: Selectivity ratio of IC50 for mouse brain ABHD6 to mouse brain FAAH
Mus musculus [6] = organism: Mus musculus; test: Selectivity ratio of IC50 for mouse brain KIAA1363 to mouse brain FAAH
Mus musculus [7] = organism: Mus musculus; test: Selectivity ratio of IC50 for mouse brain MAGL to mouse brain FAAH
[8] = target: T6, Fatty-acid amide hydrolase 1 (Homo sapiens, UniProt O00519); test: Reversible inhibition of FAAH (unknown origin)
T6 sequence (O00519 whole entry): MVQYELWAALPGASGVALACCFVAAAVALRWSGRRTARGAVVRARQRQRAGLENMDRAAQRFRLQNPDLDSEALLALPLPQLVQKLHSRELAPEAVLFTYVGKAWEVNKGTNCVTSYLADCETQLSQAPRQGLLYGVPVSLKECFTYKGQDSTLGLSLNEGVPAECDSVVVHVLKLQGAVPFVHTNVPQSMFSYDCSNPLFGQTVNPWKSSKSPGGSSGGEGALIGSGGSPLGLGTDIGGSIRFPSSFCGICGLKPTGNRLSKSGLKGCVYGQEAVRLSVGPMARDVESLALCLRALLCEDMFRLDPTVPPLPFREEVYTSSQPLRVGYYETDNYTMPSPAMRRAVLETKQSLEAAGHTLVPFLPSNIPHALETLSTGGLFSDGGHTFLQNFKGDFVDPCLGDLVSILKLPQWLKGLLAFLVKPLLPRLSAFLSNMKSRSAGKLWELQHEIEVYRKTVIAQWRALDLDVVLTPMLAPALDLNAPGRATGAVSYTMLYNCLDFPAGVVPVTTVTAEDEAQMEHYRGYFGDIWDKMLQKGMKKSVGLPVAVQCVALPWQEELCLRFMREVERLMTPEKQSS

Ki [1]: 36 nM
IC50 (Monoglyceride lipase): > 100000 nM
IC50 [2]: > 100000 nM
IC50 [3]: 70 nM
IC50 [4]: > 100000 nM
SMILES: O=C(c1ncc(-c2ccccn2)o1)C1CCc2cc(Oc3ccccc3)ccc2O1 (single isomer, unassigned) [listing 1 of 2 here]

Ratio IC50 (Mus musculus [5]): > 200
Ratio IC50 (Mus musculus [6]): > 200
Ratio IC50 (Mus musculus [7]): > 200
SMILES: O=C(c1ncc(-c2ccccn2)o1)C1CCc2cc(Oc3ccccc3)ccc2O1 (single isomer, unassigned; enantiomer 2) [listing 1 of 2 here]

Ki [1]: 11 nM
SMILES: O=C(c1ncc(-c2ccccn2)o1)[C@@H]1COc2cc(-c3ccccc3)ccc2C1

Ki [1]: 27 nM
Ratio IC50 (Mus musculus [5]): > 200
IC50 (Monoglyceride lipase): > 100000 nM
IC50 [2]: > 100000 nM
Ratio IC50 (Mus musculus [6]): > 200
IC50 [3]: 460 nM
IC50 [4]: > 100000 nM
Ratio IC50 (Mus musculus [7]): > 200
SMILES: O=C(c1ncc(-c2ccccn2)o1)[C@@H]1COc2cc(Oc3ccccc3)ccc2C1

Ki [1]: 120 nM
IC50 (Monoglyceride lipase): > 100000 nM
IC50 [2]: > 100000 nM
IC50 [3]: 50 nM
IC50 [4]: > 100000 nM
SMILES: O=C(c1ncc(-c2ccccn2)o1)C1CCc2cc(Oc3ccccc3)ccc2O1 (single isomer, unassigned; enantiomer 2) [listing 2 of 2 here]

Ki [1]: 20 nM
SMILES: O=C(c1ncco1)[C@H]1COc2cc(-c3ccccc3)ccc2C1

Ki [1]: 31 nM
SMILES: O=C(c1ncc(I)o1)[C@@H]1COc2cc(Oc3ccccc3)ccc2C1

Ki [8]: 800 nM
SMILES: CCCCCCC(C)OC(=O)C(Br)C(C)=O (configuration not stated)

Ki [1]: 32 nM
SMILES: O=C(c1ncco1)[C@@H]1COc2cc(-c3ccccc3)ccc2C1

Second part, the compound before the results:

SMILES: O=C(c1ncco1)C1COc2cc(Oc3ccccc3)ccc2C1 (racemic)
Ki [1]: 33 nM

SMILES: COC(=O)c1cccc(-c2cnc(C(=O)C3CCc4cc(Oc5ccccc5)ccc4O3)o2)n1 (single isomer, unassigned; enantiomer 2)
Ki [1]: 210 nM

SMILES: O=C(c1ncco1)C1CCc2cc(Oc3ccccc3)ccc2O1 (single isomer, unassigned; enantiomer 2)
Ki [1]: 31 nM

SMILES: O=C(c1ncco1)[C@H]1COc2cc(OCc3ccccc3)ccc2C1
Ki [1]: 20 nM

SMILES: O=C(c1ncco1)C1CCc2cc(Oc3ccccc3)ccc2O1 (single isomer, unassigned; enantiomer 1)
Ki [1]: 17 nM

SMILES: O=C(c1ncc(-c2ccccn2)o1)[C@H]1COc2cc(Oc3ccccc3)ccc2C1
Ki [1]: 18 nM
Ratio IC50 (Mus musculus [5]): > 200
IC50 (Monoglyceride lipase): > 100000 nM
IC50 [2]: > 100000 nM
Ratio IC50 (Mus musculus [6]): > 200
IC50 [3]: 90 nM
IC50 [4]: > 100000 nM
Ratio IC50 (Mus musculus [7]): > 200

SMILES: O=C(c1ncc(-c2ccccn2)o1)C1COc2cc(OCc3ccccc3)ccc2C1 (racemic)
Ki [1]: 17 nM

SMILES: O=C(c1ncc(-c2ccccn2)o1)[C@@H]1COc2cc(OCc3ccccc3)ccc2C1
Ki [1]: 17 nM

SMILES: O=C(c1ncc(-c2ccccn2)o1)[C@H]1CCc2cc(Oc3ccccc3)ccc2C1
Ki [1]: 4.4 nM

SMILES: COC(=O)c1cccc(-c2cnc(C(=O)[C@H]3COc4cc(Oc5ccccc5)ccc4C3)o2)n1
Ki [1]: 41 nM

SMILES: O=C(c1ncc(-c2ccccn2)o1)C1CCc2cc(Oc3ccccc3)ccc2O1 (single isomer, unassigned) [listing 2 of 2 here]
Ratio IC50 (Mus musculus [5]): > 200
Ratio IC50 (Mus musculus [6]): > 200
Ratio IC50 (Mus musculus [7]): > 200

SMILES: COC(=O)c1cccc(-c2cnc(C(=O)[C@@H]3COc4cc(Oc5ccccc5)ccc4C3)o2)n1
Ki [1]: 333 nM

SMILES: COC(=O)c1cccc(-c2cnc(C(=O)C3CCc4cc(Oc5ccccc5)ccc4O3)o2)n1 (single isomer, unassigned; enantiomer 1)
Ki [1]: 94 nM

SMILES: O=C(c1ncc(-c2ccccn2)o1)[C@H]1COc2cc(-c3ccccc3)ccc2C1
Ki [1]: 23 nM

SMILES: O=C(c1ncc(I)o1)[C@H]1COc2cc(Oc3ccccc3)ccc2C1
Ki [1]: 20 nM

SMILES: O=C(c1ncc(-c2ccccn2)o1)[C@H]1COc2cc(OCc3ccccc3)ccc2C1
Ki [1]: 18 nM

SMILES: O=C(c1ncco1)[C@@H]1COc2cc(OCc3ccccc3)ccc2C1
Ki [1]: 16 nM
